Compound activity (PubChem BioAssay)
Only some compounds are listed: those with a hit (about 1.7% of all), similar ones and a draw of the others.
ZTA counter – counter-screen for EBNA-1 inhibitors: inhibitors of Epstein-Barr virus ZTA. ZTA-DNA binding, fluorescence polarization. 320,000 compounds, 0.15% hits. AID 2234. inhibition, % at 11 µM; in the data active = inhibition above about 33%
UBC13 inh – UBC13 polyubiquitin chain formation inhibitors, primary screen, biochemical, TR-FRET, uHTS; Ubiquitin-conjugating enzyme E2 N (Homo sapiens), P61088; inhibition, % at 20 µM; 330,000 compounds, 0.47% hits; in the data active = inhibition above about 45%, passing the limit was not always enough
EBNA-1 inh – EBNA-1 DNA-binding inhibitors, primary screen, biochemical, fluorescence polarization | inhibition, % at 14.8 µM | 300,000 compounds, 0.34% hits; in the data active = inhibition above about 28%
PREPL inh – PREPL enzyme inhibitors, primary screen, biochemical, fluorescence polarization; Prolyl endopeptidase-like (Homo sapiens), Q4J6C6; recombinant PREPL, fluorescence polarization activity-based probe; inhibition, % at 5.96 µM; 320,000 compounds, 0.68% hits; AID 2751, 2010; in the data active = inhibition above about 43%;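 also: 0% = enzyme with DMSO and 100% = wells lacking enzyme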
Target sequence (Q4J6C6 whole entry, looked up): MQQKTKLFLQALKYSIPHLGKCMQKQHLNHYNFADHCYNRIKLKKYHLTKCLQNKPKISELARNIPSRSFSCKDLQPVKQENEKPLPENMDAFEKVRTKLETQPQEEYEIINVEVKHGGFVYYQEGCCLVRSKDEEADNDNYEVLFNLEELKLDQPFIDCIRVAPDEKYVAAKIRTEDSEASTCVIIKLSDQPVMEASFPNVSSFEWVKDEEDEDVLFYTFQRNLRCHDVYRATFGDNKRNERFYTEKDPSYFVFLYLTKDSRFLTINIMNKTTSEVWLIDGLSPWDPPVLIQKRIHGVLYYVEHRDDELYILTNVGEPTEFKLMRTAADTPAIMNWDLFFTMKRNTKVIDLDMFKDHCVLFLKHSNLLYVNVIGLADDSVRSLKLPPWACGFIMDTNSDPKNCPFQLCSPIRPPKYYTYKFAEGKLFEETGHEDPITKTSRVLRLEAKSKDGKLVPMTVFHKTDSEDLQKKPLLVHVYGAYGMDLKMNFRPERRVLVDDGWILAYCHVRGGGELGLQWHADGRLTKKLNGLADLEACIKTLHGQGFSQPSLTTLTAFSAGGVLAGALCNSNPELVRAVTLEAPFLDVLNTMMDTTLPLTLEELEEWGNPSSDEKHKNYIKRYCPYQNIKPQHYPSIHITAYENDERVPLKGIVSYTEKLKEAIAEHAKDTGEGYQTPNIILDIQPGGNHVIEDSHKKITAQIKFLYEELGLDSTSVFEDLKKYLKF
Apaf-1 inh – inhibitors of human Apaf-1 apoptosome, primary screen, biochemical, DEVD-Rh110 fluorescence, uHTS; Apoptotic protease-activating factor 1 (Homo sapiens), O14727; reconstituted apoptosome caspase-3 activity; inhibition, % at 20 µM; 330,000 compounds, 0.71% hits; active = inhibition of at least 40% at 20 µM;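 also: plate controls were DMSO wells for no effect and DEVD-CHO caspase inhibitor wells for full effect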
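System – cell-free apoptosome with Apaf-1, procaspase-3 and caspase-9 · Buffer or medium – pH 7.5 Hepes buffer with CHAPS, BSA, DTT · Also added – cytochrome c with DEVD-Rh110 · Times – 30 min compound preincubation, 50 min activation, room temperature · Technique – Rh110 fluorescence intensity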
EBNA-1 inh conf – EBNA-1 DNA-binding inhibitors, retest, confirmation, biochemical, fluorescence polarization, triplicate | shares compounds with EBNA-1 inh | Recombinant EBNA-1 DBD, Cy5-DNA fluorescence polarization | inhibition, % at 14.8 µM | 830 compounds, 35% hits | AID 2292, 2010;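 active = mean inhibition across replicates above a set limit taken from the earlier primary screen, cut at about 28% in these data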;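 also: plate controls were EBNA-1 protein with DMSO for no effect and wells lacking EBNA-1 for full effect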
ZTA DNA inh trip – EBV Zta DNA binding inhibitors, counter-screen for EBNA-1 inhibitor project, biochemical, fluorescence polarization, triplicate | 830 tested, under 10 active | Zta-ZRE DNA binding, Cy5 fluorescence polarization | inhibition, % at 11.1 µM | shares compounds with EBNA-1 inh;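 active = mean inhibition over triplicates above a set limit taken from the primary EBNA-1 screen, cut at about 37% in these data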;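 also: purified full length Zta protein with Cy5 labeled ZRE DNA probe; 0% = Zta with DMSO and 100% = wells lacking Zta protein; inhibitors lower polarization by freeing the labeled DNA probe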
* hit, by the source's call; x = not tested or not shown.

SMILES	ZTA counter	UBC13 inh	EBNA-1 inh	PREPL inh	Apaf-1 inh	EBNA-1 inh conf	ZTA DNA inh trip
CCOC(=O)c1cc([N+](=O)[O-])sc1NC(=O)c1ccc(S(=O)(=O)N2CC3(C)CC2CC(C)(C)C3)cc1 (stereo not given)	9	-7	6	10	-9	x	x
CCc1noc(C)c1C(=O)Nc1cc(S(=O)(=O)N2CCOCC2)ccc1OCC(F)(F)F	4	-1	79*	20	12	-8	-15
COCCN(Cc1ccccc1)C(=O)C1CCN(S(=O)(=O)c2ccc(OC)c(OC)c2)CC1	-7	-6	5	-17	-5	x	x
Cc1cc(NS(=O)(=O)c2ccc(NC(=O)c3ccc(Cl)cc3[N+](=O)[O-])cc2)no1	10	7	13	5	-12	x	x
COc1cc(CC(=O)Nc2sc3c(c2C(N)=O)CCCC3)cc(OC)c1OC	4	4	49*	0	-4	23	17
O=C(COc1ccc2c(c1)OCO2)Nc1ccc2c(c1)oc1ccccc12	6	-12	71*	-10	7	11	15
CCC(=O)c1ccc(N2CCN(C(=O)COc3ccc(F)cc3)CC2)c(F)c1	12	8	28*	-3	0	5	9
Cc1ccc(NC(=O)CSc2ccc(-c3ccccn3)nn2)cc1F	1	7	36*	10	1	53*	7
COc1ccc(N2CCN(S(=O)(=O)c3cc4c(cc3C)NC(=O)CO4)CC2)cc1	15	-2	33*	0	-1	18	1
Nc1nonc1-n1nnc(C(=O)N/N=C/c2ccc(F)cc2)c1-c1cccs1	7	-8	-3	8	7	x	x
Cc1ccccc1OCc1nc(-c2ccc(NC(=O)c3ccc4c(c3)OCO4)cc2)no1	4	-14	29*	-4	-1	39*	25
Cc1ccc(S(=O)(=O)N2CCOCC2)cc1NC(=O)CSc1nc2ccccc2c(=O)n1Cc1ccccc1	-2	-3	33*	-9	11	13	18
O=C(CNC(=O)c1ccco1)NCC(=O)OCc1ccc(C(=O)Oc2ccc(Cl)cc2)cc1	10	-2	89*	-7	1	9	5
CCOC(=O)N1CCC(c2cc(=O)n3[nH]cc(C(=O)OC)c3n2)CC1	8	1	-3	14	10	x	x
CCOCCn1c(N2CCN(c3ccccc3)CC2)nc2c1c(=O)[nH]c(=O)n2C	15	3	1	17	1	x	x
Cc1ccc(N2CCN(C3=NC(=O)/C(=C\c4cn[nH]c4-c4ccccc4)S3)CC2)cc1	-6	-19	93*	29	15	43*	-3
COc1ccc(S(=O)(=O)N2CCOCC2)cc1NC(=O)c1ccc(Cl)cc1	-9	-2	44*	-10	12	32*	-7
COc1ccc(-c2cn(Cc3ccc(C(=O)c4ccccc4)cc3)nn2)cc1	-19	13	28*	-30	16	0	15
COc1cc(NC(=S)NC(=O)c2cc(C)cc(C)c2)ccc1NC(=O)c1cccs1	9	-22	70*	-2	6	1	2
COc1ccc(S(=O)(=O)N2CCCCC2)cc1NC(=O)Cn1c(=O)cnc2ccccc21	-9	-3	-8	13	0	x	x
O=C(O)C1CCC(CNS(=O)(=O)c2ccc(Cl)cc2)CC1 (stereo not given)	1	0	-8	1	4	x	x
COc1ccc(CCNC(=O)c2ccc3c(c2)N(Cc2ccc(F)cc2)CCS3)cc1OC	-3	22	-5	7	17	x	x
CCOc1ccc(N=C2NC(=O)C(CC(=O)Nc3ccc(OC)cc3)S2)cc1 (stereo not given)	0	3	33*	13	-12	29*	0
O=C1c2ccccc2-c2onc3ccc(Oc4ccccc4)c1c23	-12	-62	3	-22	22	x	x
CCN(CC(=O)Nc1ccccc1OC)C(=O)CN1C(=O)NC(C)(c2ccc(C)cc2)C1=O (stereo not given)	-9	7	x	8	1	x	x
SMILES	ZTA counter	UBC13 inh	EBNA-1 inh	PREPL inh	Apaf-1 inh	EBNA-1 inh conf	ZTA DNA inh trip
CCCNC(=O)C(Cc1ccc(Br)cc1)NC(=O)c1ccc(C#N)cc1 (stereo not given)	1	-1	x	8	13	x	x
O=C(CSc1nc2ccccc2c(=O)n1-c1ccccc1)c1cccc([N+](=O)[O-])c1	6	15	32*	1	-22	27	0
C#CCOCCOCCOCCNc1nc(N2CCN(C(=O)CCCCCCCCCCNC(=O)[C@H](CO)n3cc(CCCSC)nn3)CC2)nc(N2CCN(C(=O)CCCCCCCCCCNC(=O)[C@@H]([C@H](C)O)n3cc(C)nn3)CC2)n1	14	11	3	8	32	x	x
CC(=O)c1c(C)oc2c1C(=O)c1ccccc1C2=O	6	x	-6	-4	x	x	x
CCCCC(=O)Nc1ccc(NC(=O)c2ccc3c(c2)OCO3)cc1OC	2	5	10	3	-12	x	x
CC(C)C(=O)Nc1ccc(C(=O)NNC(=O)CCCOc2ccc(Cl)cc2Cl)cc1	-8	-12	36*	-2	0	15	10
CCCCNc1c(-c2ccc(OC)c(SC3CCCCC3)c2)nc2cnccn12	14	13	-4	17	36	x	x
O=c1[nH]c(CN2CCN(S(=O)(=O)c3ccc4ccccc4c3)CC2)nc2ccccc12	23	8	84*	-3	-6	122*	4
COc1ccc(C2c3ccc4ccccc4c3Oc3ncn(CCCO)c(=N)c32)cc1OC (stereo not given)	-3	7	-3	20	-3	x	x
Cc1ccc(-c2nnc(Nc3ccc4c(c3)OCO4)c3ccccc23)cc1S(=O)(=O)NCCO	-11	-4	-6	33	1	x	x
COc1ccc(-n2c(SCC(=O)NCC3CCCO3)nc3c([nH]c4ccccc43)c2=O)cc1 (stereo not given)	8	0	110*	8	11	123*	-12
COc1cc([N+](=O)[O-])ccc1Nc1nc(C)cc(C)n1	-3	-2	-7	-5	-10	x	x
CCCn1c(N)c(N(CCOC)C(=O)CCC2CCCCC2)c(=O)[nH]c1=O	6	-3	x	4	1	x	x
COc1ccc2c(c1)c(CC(=O)Nc1cccc(S(N)(=O)=O)c1)c(C)n2C(=O)c1ccc(Cl)cc1	-20	-5	37*	-33	3	-3	10
CCC(C)n1ncn(-c2ccc(N3CCN(c4ccc(OCC5COC(Cn6cncn6)(c6ccc(Cl)cc6Cl)O5)cc4)CC3)cc2)c1=O (stereo not given)	11	-14	-2	21	6	x	x
COc1ccc(N(CC(=O)NC2CCCCC2)C(=O)c2snc(C(N)=O)c2N)cc1	-4	23	-2	-2	10	x	x
